Measurements published in ChEMBL document CHEMBL4706647, “Development and optimization of halogenated vinyl sulfones as Nrf2 activators for the treatment of Parkinson's disease” (Eur J Med Chem, 2021).
Active and inactive are the calls of the source. The rule behind the calls is not given here.

What was measured:
[1] = molecular target: T1, Nuclear factor erythroid 2-related factor 2 (Mus musculus) (UniProt Q60795); assay: Activation of Nrf2 in mouse BV-2 cells assessed as increase in nuclear Nrf2 levels at 0.5 uM after 6 hrs by Western blot analysis relative to control; format: cell-based; details: filed as activator
T1 sequence (whole entry): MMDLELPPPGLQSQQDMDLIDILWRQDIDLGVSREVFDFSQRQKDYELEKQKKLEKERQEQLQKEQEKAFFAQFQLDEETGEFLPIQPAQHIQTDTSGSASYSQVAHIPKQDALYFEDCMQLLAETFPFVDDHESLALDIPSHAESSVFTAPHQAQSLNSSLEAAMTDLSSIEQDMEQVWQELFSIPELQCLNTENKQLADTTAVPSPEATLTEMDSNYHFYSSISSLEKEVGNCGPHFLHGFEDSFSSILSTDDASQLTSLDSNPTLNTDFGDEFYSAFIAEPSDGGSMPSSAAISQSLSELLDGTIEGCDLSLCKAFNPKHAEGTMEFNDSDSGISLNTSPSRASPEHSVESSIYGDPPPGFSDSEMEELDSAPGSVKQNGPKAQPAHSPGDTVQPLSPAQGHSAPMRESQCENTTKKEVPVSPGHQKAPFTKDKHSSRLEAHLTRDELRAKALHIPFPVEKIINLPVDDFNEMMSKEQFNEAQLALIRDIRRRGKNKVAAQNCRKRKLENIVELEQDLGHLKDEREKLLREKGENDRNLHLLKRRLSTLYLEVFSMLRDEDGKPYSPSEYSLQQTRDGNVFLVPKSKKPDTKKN

[2] = molecular target: T1, Nuclear factor erythroid 2-related factor 2 (Mus musculus); assay: Activation of Nrf2 in mouse BV-2 cells assessed as increase in Sod1 mRNA expression at 1 uM after 6 hrs by RT-qPCR analysis relative to control; format: cell-based; details: filed as activator
Summary of the method: (§1)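 BV-2 cells exposed to a range of concentrations for 6 h. Ho1, Gclc, Gclm and Sod1 mRNA quantified by RT-qPCR and expressed relative to vehicle-treated control. Mean ± SEM, n = 3; Student's t-test.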

BV-2 = assay: Inhibition of nitric oxide production in LPS-stimulated mouse BV-2 cells harboring Nrf2 siRNA at 100 nM cotreated with LPS for 24 hrs by griess assay
[3] = Stability in human plasma assessed as parent compound remaining after 30 mins by LC-MS/MS analysis; format: ADME, cell-free; details: read-out: Stabilty
[4] = Cytotoxicity against mouse BV-2 cells assessed cell viability at 3 uM measured after 6 hrs by Ez-cytox reagent based assay relative to control; details: read-out: Activity
Summary of the method: (§2)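 BV-2 cells (1.0 × 10⁴/well) grown 24 h at 37 °C, 5% CO2, then treated 6 h at […]. Viability expressed as percent of control.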

[5] = molecular target: T1, Nuclear factor erythroid 2-related factor 2 (Mus musculus); assay: Activation of Nrf2 in mouse BV-2 cells assessed as increase in Gclc mRNA expression after 6 hrs by RT-qPCR analysis; format: cell-based; details: filed as activator, dose 0.03-1 µM; summary of the method: as §1
[6] = Cytotoxicity against mouse BV-2 cells assessed cell viability at 1 uM measured after 6 hrs by Ez-cytox reagent based assay relative to control; details: read-out: Activity; summary of the method: as §2
[7] = molecular target: T1, Nuclear factor erythroid 2-related factor 2 (Mus musculus); assay: Activation of Nrf2 in mouse BV-2 cells assessed as increase in GCLC expression at 10 uM after 6 hrs by Western blot analysis relative to control; format: cell-based; details: filed as activator
Summary of the method: (§3)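 BV-2 microglia grown in RPMI-1640 with 10% FBS, penicillin-streptomycin and 2 mM L-glutamine at 37 °C, 5% CO2. Cells exposed to a range of concentrations for 6 h, then HO-1, GCLC, GCLM and SOD1 protein measured by Western blot. Band intensity normalized to β-actin and given as fold of vehicle control. Mean ± SEM, n = 3, three separate experiments.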

[8] = molecular target: T2, Nuclear factor erythroid 2-related factor 2 (Homo sapiens, UniProt Q16236); assay: Activation of Nrf2 (unknown origin) expressed in human U2OS cells co-expressing Keap1 assessed as increase in Nrf2 nuclear translocation incubated for 6 hrs under dark condition by pathhunter assay; format: cell-based
T2 sequence (Q16236 whole entry): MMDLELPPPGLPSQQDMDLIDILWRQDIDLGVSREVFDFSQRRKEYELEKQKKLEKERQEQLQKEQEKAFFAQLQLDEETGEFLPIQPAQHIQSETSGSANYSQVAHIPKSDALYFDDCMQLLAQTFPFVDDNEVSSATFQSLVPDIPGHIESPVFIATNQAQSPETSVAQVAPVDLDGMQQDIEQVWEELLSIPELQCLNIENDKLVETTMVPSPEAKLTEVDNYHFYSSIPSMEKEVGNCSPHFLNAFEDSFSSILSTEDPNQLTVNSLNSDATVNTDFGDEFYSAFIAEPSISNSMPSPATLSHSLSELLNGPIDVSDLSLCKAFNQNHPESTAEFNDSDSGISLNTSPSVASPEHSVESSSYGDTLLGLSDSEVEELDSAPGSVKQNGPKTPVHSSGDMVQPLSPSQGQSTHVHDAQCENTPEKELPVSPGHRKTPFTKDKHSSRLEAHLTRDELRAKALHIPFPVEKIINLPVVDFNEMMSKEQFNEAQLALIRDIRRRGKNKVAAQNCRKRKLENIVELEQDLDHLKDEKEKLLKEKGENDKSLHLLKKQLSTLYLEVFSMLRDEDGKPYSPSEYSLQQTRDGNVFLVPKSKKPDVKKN

[9] = molecular target: T1, Nuclear factor erythroid 2-related factor 2 (Mus musculus); assay: Activation of Nrf2 in mouse BV-2 cells assessed as increase in GCLC expression after 6 hrs by Western blot analysis; format: cell-based; details: filed as activator, dose 0.02-10 µM; summary of the method: as §3
[10] = molecular target: T1, Nuclear factor erythroid 2-related factor 2 (Mus musculus); assay: Activation of Nrf2 in mouse BV-2 cells assessed as increase in Gclc mRNA expression at 1 uM after 6 hrs by RT-qPCR analysis relative to control; format: cell-based; details: filed as activator; summary of the method: as §1
[11] = Stability in human microsomes assessed as parent compound remaining after 30 mins; format: ADME, Microsome; details: read-out: Stabilty
[12] = molecular target: T1, Nuclear factor erythroid 2-related factor 2 (Mus musculus); assay: Activation of Nrf2 in mouse BV-2 cells assessed as increase in Gclm mRNA expression at 1 uM after 6 hrs by RT-qPCR analysis relative to control; format: cell-based; details: filed as activator; summary of the method: as §1
[13] = Cytotoxicity against mouse BV-2 cells assessed cell viability at 0.1 uM measured after 6 hrs by Ez-cytox reagent based assay relative to control; details: read-out: Activity; summary of the method: as §2
CYP3A4 = CYP3A4 (Homo sapiens, UniProt P08684); assay: Inhibition of CYP3A4 (unknown origin) assessed as residual activity; format: ADME
CYP3A4, sequence (P08684 whole entry): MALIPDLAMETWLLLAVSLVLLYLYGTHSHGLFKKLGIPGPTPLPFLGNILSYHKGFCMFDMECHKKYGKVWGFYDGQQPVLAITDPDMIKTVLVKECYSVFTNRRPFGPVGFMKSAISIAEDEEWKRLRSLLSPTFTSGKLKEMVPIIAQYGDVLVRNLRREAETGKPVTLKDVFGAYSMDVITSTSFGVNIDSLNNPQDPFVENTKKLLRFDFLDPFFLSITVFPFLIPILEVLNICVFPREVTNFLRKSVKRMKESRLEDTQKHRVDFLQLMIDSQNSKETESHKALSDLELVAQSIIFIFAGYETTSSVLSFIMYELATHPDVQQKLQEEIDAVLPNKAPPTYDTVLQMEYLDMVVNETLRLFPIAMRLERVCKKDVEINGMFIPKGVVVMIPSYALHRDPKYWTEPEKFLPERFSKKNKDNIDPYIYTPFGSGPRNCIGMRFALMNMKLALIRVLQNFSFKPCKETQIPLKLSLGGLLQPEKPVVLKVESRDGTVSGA

fold change (FC) [1]: 11 | fold change (FC) [2]: 2.5 | remaining at 0.5 h [3]: 97% | Activity [5]: Dose-dependent effect | fold change (FC) [7]: 8.5 | EC50 [8]: 26 nM | Activity [9]: Dose-dependent effect | fold change (FC) [10]: 2.6 | remaining at 0.5 h [11]: 66% | fold change (FC) [12]: 6.9 | activity (CYP3A4): 91.2%
SMILES: O=S(=O)(/C=C/c1ncccc1Cl)c1ccccc1Cl
inhibition (BV-2): inactive | viability at 6 h, 3 µM [4]: 92.4% | viability at 6 h, 1 µM [6]: 98.9% | viability at 6 h, 0.1 µM [13]: 100%
